# Assay outcomes as filed in PubChem.
# AI-2 QS mod = modulates the Vibrio harveyi AI-2 quorum sensing system. Vibrio harveyi JMH597 AI-2 luminescence/OD600 ratio, 9 h; stronger effect = lower value; strain lacks LuxN and CqsS sensors; 0 = neutral-control median. hit rate 0.4% among 300,000. AID 2094. activity change, % at 7.5 µM; in the data active = activity change below about -75%, passing the limit was not always enough;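 also: luminescence divided by OD600 gain over 9 h not by final OD600 alone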
# ALR inh = blocks human ALR sulfhydryl oxidase activity | P55789 | purified ALR, DTT oxidation, H2O2 HRP-luminol luminescence | inhibition, % (concentration not given with the values) | hit rate 3.8% among 290,000 | AID 485317;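 active = mean replicate inhibition above about 79%, with every replicate also reaching it, limit read from the data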
# Target sequence (P55789 whole entry, looked up): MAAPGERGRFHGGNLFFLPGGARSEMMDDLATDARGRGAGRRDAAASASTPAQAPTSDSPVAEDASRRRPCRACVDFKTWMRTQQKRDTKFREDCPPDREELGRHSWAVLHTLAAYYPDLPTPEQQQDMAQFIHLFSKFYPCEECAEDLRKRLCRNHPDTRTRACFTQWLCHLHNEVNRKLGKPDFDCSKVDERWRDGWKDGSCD
# HSF1 activator = increases HSF-1 driven luciferase reporter signal; NIH3T3-HGL HSF-1 luciferase reporter, MG132, 8 h; 100% = twice DMSO control signal; activation, % at 9 µM; hit rate 1.7% among 300,000; AID 504408;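 active = mean replicate activation of at least 50% with a set share of replicates each reaching 50%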
# HCV core dimer = blocks dimerization of HCV core protein; hit rate 0.33% among 300,000; inhibition, % at 5 µM; TR-FRET GST/Flag-core106 dimerization, 1536-well;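 active = inhibition above the mean of all tested compounds plus 3 SD, set per screening campaign, cut at about 45% in these data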
#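 Assay system: tagged HCV core106 pair (GST and Flag); medium: KF-containing HEPES buffer, pH 7.45, DTT, CHAPS, BSA; also added: Eu donor and XL665 acceptor anti-tag antibodies; dosing: 5 µM single dose; timing: compound-protein-antibody incubation 4 h at 22.5 °C; signal: TR-FRET 671 and 617 nm emission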
# PHOSPHO1 block = inhibitors of human PHOSPHO1 phosphatase; inhibition, % at 13.3 µM; recombinant PHOSPHO1, absorbance phosphatase assay; hit rate 1.1% among 290,000; Q8TCT1; in the data active = inhibition above about 60%
# Target sequence (Q8TCT1 whole entry, looked up): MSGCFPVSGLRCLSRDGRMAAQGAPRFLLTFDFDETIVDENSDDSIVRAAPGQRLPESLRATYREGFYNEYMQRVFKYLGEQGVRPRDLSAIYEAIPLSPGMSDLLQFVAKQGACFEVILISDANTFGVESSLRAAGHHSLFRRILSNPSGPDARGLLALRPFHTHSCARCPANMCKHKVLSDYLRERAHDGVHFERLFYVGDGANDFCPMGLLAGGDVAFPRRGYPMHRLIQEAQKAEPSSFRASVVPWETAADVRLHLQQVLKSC
# HSF1 inhib = HSF1 inhibition. hit rate 0.77% among 300,000. NIH3T3-HGL HSE-luciferase, MG132-induced, luminescence 8 h; stronger effect = lower value. activity change, negative = inhibition, % at 7.5 µM (by protocol);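 active = more than half of replicate wells show activity change below -50%, luminescence cut by over half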;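 also: luciferase reports HSF-1 transcriptional activity via heat shock element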
# Numbers stand for hits; i = inactive; ? = inconclusive; nt = no result given. Most compounds without a hit are left out; they make up all but 6.8% or so of the library.
SMILES,AI-2 QS mod,ALR inh,HSF1 activator,HCV core dimer,PHOSPHO1 block,HSF1 inhib
O=C(O)Cc1csc(-c2cccc(F)c2)n1,i,i,i,i,i,i
COc1cc(/C=C(\C#N)c2nc3ccccc3[nH]2)ccc1Oc1ccc([N+](=O)[O-])cn1,i,i,62.2,i,i,i
O=C(O)c1ccc(COc2c(F)c(F)c(F)c(F)c2F)o1,i,96,i,i,i,i
Nc1ccc(S(=O)(=O)c2ccc(N)c(N)c2)cc1,i,88,i,i,i,i
CC(=O)Nc1ccc(NC(=O)CC2Nc3cccc4cccc(c34)NC2=O)cc1 (configuration not stated),i,86,i,i,i,i
COCC1=C(C(=O)OC)C(c2ccco2)n2ncnc2N1 (configuration not stated),i,i,i,i,i,i
CCCNC(=O)Cn1c2ccccc2c2nc(=O)cc(C)n21,i,i,i,i,i,i
Cc1nn(C)cc1-c1n[nH]c(=S)n1-c1ccc(Cl)cc1,i,i,i,i,i,i
Cn1c(=O)cc(OCC(=O)NC2CCCCC2)c2ccccc21,i,i,i,i,i,i
O=C(Nc1ccc(N2CCCC2)c(Cl)c1)c1cccs1,i,i,82,i,i,i
Cc1ccc(CSCc2nnc(SCC(=O)N3CCN(c4ccccc4)CC3)n2C)cc1,i,i,i,i,i,i
CC(=O)c1ccc(OCC(=O)N(C)CC(=O)Nc2ccc(N3CCOCC3)cc2)cc1,nt,i,nt,nt,nt,nt
COC(=O)[C@@H]1C[C@]2(OC(=O)c3ccccc3)C=CC(=O)C[C@@H]2N1C(=O)OCc1ccccc1,i,i,73,i,i,i
Cc1cnc(NC(=O)CSc2nnc(-c3ccccc3)o2)s1,i,i,61.2,i,i,i
COc1cc2[nH]c3c(N4CCN(c5ccccn5)CC4)ncnc3c2cc1OC,i,99,i,i,i,i
COc1cc(/C=N/NC(=O)CC2(C)OCCO2)cc(Br)c1O,i,i,i,i,i,i
COc1cccc(CNc2ccc3[nH]c(=O)[nH]c3c2)c1OCc1ccccc1,i,99.1,i,nt,i,i
Cc1ccc(S(=O)(=O)NNC(=S)Nc2cccc(F)c2)cc1,i,99,i,i,i,i
CC(C)CC(NC(=O)CNC(=O)C1O[C@@H]2OC(C)(C)O[C@@H]2[C@H]2OC(C)(C)O[C@@H]12)C(=O)O (some centres not stated),i,i,i,i,i,i
Cc1sc2nc(CN3CCOCC3)[nH]c(=S)c2c1C,i,i,i,i,i,i
Cc1ccc(C(=O)Nc2nc(-c3ccc([N+](=O)[O-])cc3)cs2)o1,i,98,i,52,i,i
O=C(NC(=S)N1CCc2ccccc21)c1ccc(Br)o1,i,nt,52,i,i,i
CC1CC(N(C(=O)c2ccco2)c2ccccc2)c2ccccc2N1 (configuration not stated),i,97,i,i,i,i
O=C(Nc1ccc(NC(=O)c2cccs2)cc1)c1ccc(Br)o1,i,i,i,i,i,i
Cc1ccc(C(=O)C2CCN(S(=O)(=O)c3ccc(C(=O)O)cc3)CC2)cc1,i,nt,i,i,i,i
SMILES,AI-2 QS mod,ALR inh,HSF1 activator,HCV core dimer,PHOSPHO1 block,HSF1 inhib
CCC(=O)NCC(c1ccco1)N1CCN(c2ccc(OC)cc2)CC1 (configuration not stated),i,?,i,i,i,i
CCOC(=O)c1sc(NC(=O)CCN2CCCCCC2)c(C(=O)OCC)c1C,i,97.4,193.4,i,i,i
COc1ccc(-c2cc3ccc(OCC(C)=O)cc3oc2=O)cc1OC,i,i,i,i,i,i
Nc1ncnc(Nc2ccc(S(N)(=O)=O)cc2)n1,i,i,i,nt,i,i
Cc1ccc(Nc2c(-c3ccc(N4CCOCC4)cc3)nc3ncccn23)cc1C,i,94,i,i,i,i
O=C(/C=C/c1ccncc1)c1ccc(NC(=O)c2ccccc2F)cc1,nt,nt,nt,i,i,nt
O=C(Nc1ccccc1F)c1ccc(Cn2cc(Cl)cn2)cc1,i,99.7,i,i,i,i
CCOC(=O)/C=C/C(=O)OCC(=O)Nc1cccc(Br)c1,i,91,i,i,i,i
CCOc1ccccc1NC(=O)c1cc(C(=O)Nc2ccccc2OCC)cc(N2C(=O)CCC2=O)c1,i,i,i,i,i,i
C=CCN(C(=O)C1=NN(C2CCS(=O)(=O)C2)C(=O)CC1)c1nc(-c2ccc([N+](=O)[O-])cc2)cs1 (configuration not stated),i,i,i,i,i,i
CC(C)(C)NC(=O)COC(=O)c1ccccc1OCC(=O)Nc1ccc(Br)cc1,i,i,69,i,i,i
CCOC(=O)[C@@H]1[C@H]2COc3ccccc3[C@H]2N2C(=O)N(c3cccc(Cl)c3)C(=O)[C@]12C,nt,i,nt,nt,nt,nt
CCN(CC)S(=O)(=O)c1ccc(NC(=O)CSc2ncnc3ccccc23)cc1,i,97.7,i,i,i,i
COc1cccc(-c2cc(C(=O)N3CCN(C(=O)c4ccco4)CC3)on2)c1,i,i,i,i,i,i
CC(=O)Nc1ccc(N/C=C/C(=O)C(C)(C)C)cc1,i,i,63,i,i,i
CCOC(=O)/C(C#N)=C/C=C1/C=CC=CN1C,i,95,i,i,i,i
O=C(CN1CCN(c2ccccc2)CC1)Nc1ccncc1,i,99,i,i,nt,i
CCOC(=O)C1(Cc2cccc(OC)c2)CCN(Cc2cccn2-c2ccccn2)CC1,i,i,nt,i,i,nt
